By inhibition is commonly meant how much of the control response was suppressed. In general, IC50 refers to the midpoint of a concentration-inhibition curve.

Here are results for 36 compounds from ChEMBL document CHEMBL2390866, “Novel pyrimidoazepine analogs as serotonin 5-HT(2A) and 5-HT(2C) receptor ligands for the treatment of obesity” (Eur J Med Chem, 2013).

Experiment [1] addresses T1, 5-hydroxytryptamine receptor 2A (Homo sapiens, UniProt P28223). The experiment in a line: Displacement of [3H]-ketanserin from human recombinant 5HT-2A receptor expressed in CHOK1 cell membranes at 10 uM after 60 mins relative to control. Conditions: CHO-K1. An outline of the steps:
(§1)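 Buffer was 50 mM Tris-HCl pH 7.4 with 5 mM CaCl2 and 0.1% ascorbic acid. Test compound added at a range of concentrations.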
A general note: Loss of bound radioactivity is the signal in a displacement assay; it reports binding, not function.

Experiment [2] concerns the target T2, 5-hydroxytryptamine receptor 2C (Homo sapiens) (UniProt P28335).
T2 sequence (whole entry): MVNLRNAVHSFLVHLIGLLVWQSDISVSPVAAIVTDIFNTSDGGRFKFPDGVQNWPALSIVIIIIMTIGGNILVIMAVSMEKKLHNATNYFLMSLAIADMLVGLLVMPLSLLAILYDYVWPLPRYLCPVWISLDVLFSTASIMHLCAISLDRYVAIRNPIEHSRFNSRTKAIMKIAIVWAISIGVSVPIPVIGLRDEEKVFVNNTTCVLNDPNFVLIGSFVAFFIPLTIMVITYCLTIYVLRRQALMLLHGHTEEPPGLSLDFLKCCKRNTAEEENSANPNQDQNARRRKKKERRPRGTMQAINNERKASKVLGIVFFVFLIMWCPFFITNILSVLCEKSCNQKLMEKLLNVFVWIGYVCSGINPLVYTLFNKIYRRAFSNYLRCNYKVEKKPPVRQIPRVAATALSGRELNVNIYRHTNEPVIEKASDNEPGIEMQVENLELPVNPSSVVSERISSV
As to the kind of experiment: Displacement of [3H]-mesulergine from human recombinant 5HT-2C receptor expressed in CHOK1 cell membranes at 10 uM after 30 mins relative to control. Conditions: CHO-K1. The method, boiled down:
(§2)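 Frozen CHO-K1 membranes expressing recombinant human 5-HT2C incubated with 1 nM [3H]mesulergine in 50 mM Tris-HCl pH 7.4 containing 0.1% ascorbic acid and pargyline. Mianserin defined nonspecific binding.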

Experiment [3] concerns the target T3, 5-hydroxytryptamine receptor 2C (Homo sapiens, UniProt P28335).
T3 sequence (P28335 whole entry): T2 sequence (whole entry)
The experiment in a line: Displacement of [3H]-mesulergine from human recombinant 5HT-2C receptor expressed in CHOK1 cell membranes after 30 mins. On the set-up: species or system CHO-K1. The method, boiled down: as §2

Experiment [4] deals with T1, 5-hydroxytryptamine receptor 2A. As to the kind of experiment: Displacement of [3H]-ketanserin from human recombinant 5HT-2A receptor expressed in CHOK1 cell membranes after 60 mins. The arrangement: species or system CHO-K1. The method, boiled down: as §1

T1 sequence (P28223 whole entry): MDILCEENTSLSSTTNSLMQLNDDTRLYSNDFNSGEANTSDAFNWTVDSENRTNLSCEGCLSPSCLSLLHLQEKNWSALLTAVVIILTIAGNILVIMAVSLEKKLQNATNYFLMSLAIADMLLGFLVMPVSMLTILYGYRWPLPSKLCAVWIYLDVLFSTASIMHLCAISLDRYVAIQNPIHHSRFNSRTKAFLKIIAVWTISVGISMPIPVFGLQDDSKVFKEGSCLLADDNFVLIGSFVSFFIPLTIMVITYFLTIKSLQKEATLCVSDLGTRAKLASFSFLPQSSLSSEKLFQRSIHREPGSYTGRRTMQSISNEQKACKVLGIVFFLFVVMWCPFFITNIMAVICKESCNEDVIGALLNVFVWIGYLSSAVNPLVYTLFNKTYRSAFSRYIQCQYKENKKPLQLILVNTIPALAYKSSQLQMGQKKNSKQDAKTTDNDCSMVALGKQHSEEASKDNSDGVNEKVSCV

As to `CCN(CC)c1nc(Nc2cccc(OC)c2)c2cn[nH]c2n1`, the inhibition in experiment [1] was 87%; in experiment [2] it was 61%. The values for the IC50 in experiment [3] and in experiment [4] were 5420 nM and 2080 nM, respectively.
Taken in the same sequence, the figures for `CCNc1nc(Nc2ccccc2)c2cn[nH]c2n1` were 6%, 15%, > 10000 nM and > 10000 nM.
The corresponding values for `CN1CCN(c2nc(Nc3ccccc3)c3cn[nH]c3n2)CC1` are 100%, 100%, 86.9 nM and 25.1 nM.
With `Fc1ccc(Nc2nc(N3CCOCC3)nc3[nH]ncc23)cc1`, the inhibition was 83% in experiment [1] and 81% in experiment [2]. Further, the half-inhibitory concentration (IC50) in experiment [3] is 2070 nM; in experiment [4], 2620 nM.
Taken in the same sequence, the figures for `CCCNc1nc(Nc2ccccc2)c2cn[nH]c2n1` were 30%, 29%, > 10000 nM and > 10000 nM.
As for `CNc1nc(Nc2ccc(F)cc2)c2cn[nH]c2n1`, the inhibition amounted to 49% in experiment [1] and 51% in experiment [2]. For the same compound, the IC50 was 7790 nM in experiment [3] and > 10000 nM in experiment [4].
As for `OCCCNc1nc(Nc2ccc(F)cc2)c2cn[nH]c2n1`, the inhibition turned out to be 26% in experiment [1] and 5% in experiment [2]. The IC50 in experiment [3] and in experiment [4] was > 10000 nM in each case.
Turning to `CN1CCc2nc(N3CCN(C)CC3)nc(Nc3ccc(F)cc3)c2CC1`, the IC50 amounted to 779 nM in experiment [3] and 684 nM in experiment [4].
Take `Fc1ccc(Nc2nc(NCCN3CCOCC3)nc3[nH]ncc23)cc1`: the values for the inhibition in experiment [1] and in experiment [2] were 51% and 35%, respectively. Also, the IC50 was > 10000 nM in experiment [3] and 9740 nM in experiment [4].
In the case of `CC1CC(C)CN(c2nc(Nc3ccc(F)cc3)c3cn[nH]c3n2)C1` (centres undefined), the values for the inhibition in experiment [1] and in experiment [2] were 75% and 67%, respectively. The IC50 in experiment [3] was 3820 nM; in experiment [4], 5870 nM.
As to `COc1ccc(Nc2nc(Cc3ccccc3)nc3c2CCNCC3)cc1`, the IC50 in experiment [3] was 269 nM; in experiment [4] it was 57.4 nM.
As for `CC1CCN(c2nc(Nc3ccc(F)cc3)c3cn[nH]c3n2)CC1`, the inhibition in experiment [1] was 83%; in experiment [2] it was 86%. In addition, the IC50 was determined as 1500 nM in experiment [3] and 3670 nM in experiment [4].
Taken in the same sequence, the figures for `OCCN1CCN(c2nc(Nc3ccc(F)cc3)c3cn[nH]c3n2)CC1` were 100%, 97%, 494 nM and 163 nM.
Taken in the same sequence, the figures for `Fc1ccc(Nc2nc(NC3CCCCC3)nc3[nH]ncc23)cc1` were 73%, 62%, 5710 nM and 3670 nM.
Taken in the same sequence, the figures for `CN1CCN(c2nc(Nc3ccc(Cl)cc3)c3cn[nH]c3n2)CC1` were 100%, 100%, 29.4 nM and 28.8 nM.
For the compound `Fc1ccc(Nc2nc(NCc3ccccc3)nc3[nH]ncc23)cc1`, the figures for the inhibition in experiment [1] and in experiment [2] were 85% and 82%, respectively. The IC50 in experiment [3] amounted to 2590 nM; in experiment [4] it was 1270 nM.
Consider `COc1nc(N2CCN(C)CC2)nc2c1CCNCC2`, for which the IC50 in experiment [3] and in experiment [4] was > 10000 nM throughout.
For `Fc1ccc(Nc2nc(N3CCN(c4ccccc4)CC3)nc3[nH]ncc23)cc1`, the inhibition was 100% in experiment [1] and 88% in experiment [2]. The results for the IC50 in experiment [3] and in experiment [4] were 416 nM and 27.2 nM, respectively.
`CN1CCN(c2ncc3c(n2)CCNCC3)CC1`: the IC50 in experiment [3] and in experiment [4] was > 10000 nM each time.
On to `COCCCNc1nc(Nc2ccc(F)cc2)c2cn[nH]c2n1`, for which the inhibition is 67% in experiment [1] and 28% in experiment [2]. Moreover, the IC50 is > 10000 nM in experiment [3] and 5280 nM in experiment [4].
The corresponding values for `Fc1ccc(Nc2nc(N3CCN(c4ccc(F)cc4)CC3)nc3[nH]ncc23)cc1` are 94%, 96%, 148 nM and 17.9 nM.
Take `COCCNc1nc(Nc2ccc(F)cc2)c2cn[nH]c2n1`: the inhibition was 25% in experiment [1] and 18% in experiment [2]. The IC50 in experiment [3] and in experiment [4] was > 10000 nM each time.
With `CCN(CC)c1nc(Nc2ccc(F)cc2)c2cn[nH]c2n1`, the values for the inhibition in experiment [1] and in experiment [2] were 84% and 76%, respectively. Besides, the values for the IC50 in experiment [3] and in experiment [4] were 3310 nM and 4530 nM, respectively.
In the case of `COc1cccc(Nc2nc(N3CCN(C)CC3)nc3[nH]ncc23)c1`, the inhibition in experiment [1] and in experiment [2] was 100% each time. Moreover, the values for the IC50 in experiment [3] and in experiment [4] were 7.8 nM and 9.1 nM, respectively.
With `Fc1ccc(Nc2nc(NC3CCCC3)nc3[nH]ncc23)cc1`, the inhibition in experiment [1] is 72%; in experiment [2], 35%. Moreover, the values for the IC50 in experiment [3] and in experiment [4] were > 10000 nM and 4500 nM, respectively.
For the compound `CCN(CC)c1nc(Nc2ccc(C)c(C)c2)c2cn[nH]c2n1`, the inhibition was 85% in experiment [1] and 52% in experiment [2]. Also, the IC50 is 8490 nM in experiment [3] and 2750 nM in experiment [4].
For `CN1CCN(c2nc(Nc3ccc(F)cc3)c3cn[nH]c3n2)CC1`, the inhibition in experiment [1] and in experiment [2] was 100% in each case. For the same compound, the IC50 in experiment [3] is 85.8 nM; in experiment [4], 24.2 nM.
For `CCN(CC)c1nc(Nc2ccccc2C)c2cn[nH]c2n1`, the inhibition was determined as 66% in experiment [1] and 88% in experiment [2]. The half-maximal inhibitory concentration (IC50) is 242 nM in experiment [3] and 4580 nM in experiment [4].
The corresponding values for `Fc1ccc(Nc2nc(N3CCN(Cc4ccccc4)CC3)nc3[nH]ncc23)cc1` are 100%, 96%, 836 nM and 52.2 nM.
Take `COc1ccc(Nc2nc(N3CCN(c4ccc(F)cc4)CC3)nc3[nH]ncc23)cc1`: the results for the inhibition in experiment [1] and in experiment [2] were 92% and 86%, respectively. Besides, the figures for the IC50 in experiment [3] and in experiment [4] were 1180 nM and 696 nM, respectively.
Taken in the same sequence, the figures for `COc1cccc(Nc2nc(N3CCN(c4ccc(F)cc4)CC3)nc3[nH]ncc23)c1` were 100%, 85%, 1080 nM and 350 nM.
Taken in the same sequence, the figures for `CN(C)c1nc(Nc2ccc(F)cc2)c2cn[nH]c2n1` were 79%, 66%, 4030 nM and 4880 nM.
Taken in the same sequence, the figures for `Fc1ccc(Nc2nc(N3CCCCC3)nc3[nH]ncc23)cc1` were 86%, 89%, 1300 nM and 2200 nM.
In the case of `CN1CCN(c2nc3c(c(OCc4ccco4)n2)CCNCC3)CC1`, the results for the IC50 in experiment [3] and in experiment [4] were 1260 nM and 2630 nM, respectively.
For `COc1ccccc1N1CCN(c2nc(Nc3ccc(F)cc3)c3cn[nH]c3n2)CC1`, the inhibition in experiment [1] turned out to be 93%; in experiment [2], 78%. Also, the values for the IC50 in experiment [3] and in experiment [4] were 1730 nM and 1380 nM, respectively.
With `C=CCNc1nc(Nc2ccc(F)cc2)c2cn[nH]c2n1`, the inhibition in experiment [1] stood at 60%; in experiment [2] it was 41%. For the same compound, the IC50 is > 10000 nM in experiment [3] and 6580 nM in experiment [4].
